Results from different studies.
Compare with care: the assays were run in different laboratories.
Target: Serine/threonine-protein kinase Sgk1 (SGK1, Homo sapiens, UniProt O00141)

Structure (SMILES)	assay	setting	quantity	value
Fc1cccc(-n2cnc3c(NCc4nc5c(F)c(F)ccc5[nH]4)nc(N4CCOCC4)nc32)c1	binding, competition with immobilised ligand	10 µM	binding vs control	24%
CC1=C(C#N)C(c2ccc3c(c2)c(NC(=O)c2ccccc2C)nn3C)C(C#N)=C(C)N1	cell-free assay, competition with immobilised ligand	1 µM	remaining binding	89%
CC(C)(C)c1nc2c(s1)c1nc(N)ncc1c1ccc(NS(=O)(=O)c3c(F)cccc3F)c(F)c12	enzyme activity, inhibitor, radiometric	1 µM	remaining activity	87%
CNCc1ccc(-c2cc(-c3nc(-c4ccc(S(=O)(=O)C(C)C)cc4)cnc3N)on2)cc1	enzyme activity, inhibitor	2 µM	inhibition	0%
CN(C)C1CCN(CC#Cc2nn(C3CCCC3)c3nc(NCc4ccccc4)ncc23)C1 (stereo not shown)	enzyme activity, inhibitor, FRET	1 µM	inhibition	9%
CC/C(=N\NC(=O)C(C)Nc1ccccc1)c1ccc(O)c(C)c1O (stereo not shown)	enzyme activity, inhibitor	0.1 µM	inhibition	44.6%
O=C(Nc1cnn(-c2csc(C(=O)NC3COC3)c2)c1)Nc1ccccc1Cl	enzyme activity, inhibitor	5 µM	remaining activity	93.7%
CN(c1ncccc1CNc1nc(Nc2ccc3c(c2)CC(=O)N3)ncc1C(F)(F)F)S(C)(=O)=O	enzyme activity, inhibitor	1 µM	inhibition	13.4%
CCOCCn1cc(C(=O)Nc2ccc(-n3nc(-c4cccnc4)cc3C(F)(F)F)cn2)ccc1=O	cell-free assay, competition with immobilised ligand	1 µM	remaining binding	83%
Oc1cccc(-c2nc(N3CCOCC3)c3oc4ncccc4c3n2)c1	enzyme activity, inhibitor	10 µM	remaining activity	92%
CC(C)(O)[C@H]1CC[C@H](Nc2ccc3ncc(-c4cccc(C(F)(F)F)c4)n3n2)CC1	enzyme activity, inhibitor	1 µM	remaining activity	99.4%
c1nc2c(Nc3ccc4c(c3)OCCO4)nc(Nc3ccc4c(c3)OCCO4)nc2[nH]1	enzyme activity, inhibitor	10 µM	activity vs control	100%
FC(F)c1nc2ccccc2n1-c1nc(N2CCOCC2)nc(N2CCOCC2)n1	enzyme activity, inhibitor	10 µM	remaining activity	98%
O=C(Nc1ccc(Oc2ccc(F)cc2)cc1)N1CCc2ncccc2[C@H]1c1ccc(F)cc1	cell-free assay, competition with immobilised ligand	1 µM	remaining binding	95%
Cc1ccc(Nc2nccc(N(C)c3ccc4c(C)n(C)nc4c3)n2)cc1S(N)(=O)=O	enzyme activity, inhibitor	10 µM	inhibition	-2%
O=C1NC(=O)c2cc(Nc3ccc(F)cc3)c(Nc3ccc(F)cc3)cc21	cell-free assay	0.5 µM	remaining signal	103%
O=C(O)[C@@H]1[C@@H](Cn2nnc3ccccc3c2=O)CC[C@H]1C(=O)c1ccc(OCCC2CCOCC2)cc1	cell-free assay, competition with immobilised ligand	1 µM	remaining binding	74%

Structure (SMILES)	assay	setting	quantity	value
Nc1ncnc2n[nH]c(Nc3ccc(F)cc3)c12	cell-free assay	0.5 µM	remaining signal	91.5%
FC(F)(F)Oc1cccc(-c2cnc3ccc(-c4ccncc4)nn23)c1	enzyme activity, inhibitor, radiometric	1 µM	activity vs control	103%
COc1cc2ncnc(Nc3ccc(Oc4ccccc4)cc3C)c2cc1OC	enzyme activity, inhibitor	1 µM	inhibition	8%
Cc1ccc(C(=O)Nc2ccc(CN3CCN(C)CC3)c(C(F)(F)F)c2)cc1C#Cc1cnc2cccnn12	enzyme activity, inhibitor	23.5 nM	remaining activity	94%
CCC(=N\O)/C(C)=C/c1ccc(F)cc1	cell-free assay, competition with immobilised ligand	1 µM	remaining binding	89%
CNC(=O)c1cc(Oc2ccc(NC(=O)Nc3ccc(Cl)c(C(F)(F)F)c3)cc2)ccn1	enzyme activity, inhibitor	10 µM	inhibition	-21%
Nc1nc(Nc2ccccc2)sc1C(=O)c1c(F)cccc1F	enzyme activity, inhibitor	10 µM	remaining activity	98%
O=C(N1CCS(=O)(=O)CC1)N1C[C@H](c2ccc(OC(F)(F)F)cc2)C[C@H](c2nc(C3CC3)no2)C1	cell-free assay, competition with immobilised ligand	1 µM	remaining binding	91%
C=CC(=O)Nc1cc(Nc2nccc(Nc3cc(Cl)c(F)cc3C(C)(C)O)n2)c(OC)cc1N1CC[C@@H](N(C)C)C1	enzyme activity, inhibitor	1 µM	inhibition	12%
COc1cc(Nc2cnc(C#N)c(O[C@H](C)CN(C)C)n2)ncc1-c1cnn(C)c1	enzyme activity, inhibitor, radiometric	1 µM	remaining activity	79%
CN1CC(Oc2cnc(C#N)cc2-c2ccn3nc(NC(=O)C4CC4)cc3c2)C1	enzyme activity, inhibitor	1 µM	inhibition	3%
O=C(NS(=O)(=O)c1ccc(NCC2CCOCC2)c([N+](=O)[O-])c1)c1ccc(N2CCN(Cc3ccc(C(F)(F)F)cc3-c3ccc(Cl)cc3)CC2)cc1Oc1cnc2[nH]ccc2c1	cell-free assay, competition with immobilised ligand	1 µM	remaining binding	88%
CCCOc1ccc(OC)c(F)c1C(=O)c1ccc(C(=O)N[C@@H]2CNC[C@H]2NC(=O)c2ccc3[nH]ncc3c2)cc1	enzyme activity, inhibitor	0.75 µM	remaining activity	34%
CCN(CC)CCNC(=O)c1c(C)[nH]c(/C=C2\C(=O)Nc3ccc(F)cc32)c1C	enzyme activity, inhibitor	0.3 µM	inhibition	28%
CC[C@H](CO)Nc1nc(NCc2ccccc2)c2ncn(C(C)C)c2n1	cell-free assay	0.5 µM	remaining signal	120%
O=C(NCCCC1CCCCC1)c1ccc(CNC(=O)c2cnn(-c3ccccc3)c2C(F)(F)F)cc1	cell-free assay, competition with immobilised ligand	0.1 µM	remaining binding	100%
Cc1cnc(NC2CCOCC2)nc1-n1cnc(C(=O)NC(CN)c2cc(F)cc(Cl)c2)c1 (stereo not shown)	enzyme activity, inhibitor, radiometric	1 µM	remaining activity	23%
